According to ChEMBL document CHEMBL1123577, “Synthesis and structure-activity relationships of a series of aminopyridazine derivatives of gamma-aminobutyric acid acting as selective GABA-A antagonists” (J Med Chem, 1987):

Columns and labels:
[1] = molecular target: GABA-A receptor; anion channel; assay: Binding affinity, determined by its ability to displace the [3H]GABA from Gamma-aminobutyric acid A (GABA-A) receptor site of rat brain membranes; design: species or system Membrane
[2] = molecular target: GABA-A receptor; anion channel; assay: Inhibition of [3H]GABA binding to Gamma-aminobutyric acid A (GABA-A) receptor of rat brain membranes; format: cell membranes, Membrane
In short: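 Triton-treated whole-brain membranes from male Wistar rats (180–220 g), labelled with [3H]GABA at 2.9 nM. Compounds were first screened at 100 μM. Those inhibiting binding by more than 50% were run as dose-inhibition curves of four to eight concentrations in triplicate incubations, and IC50 was derived by log-probit analysis.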

[3] = molecular target: 4-aminobutyrate aminotransferase, mitochondrial (Homo sapiens, UniProt P80404); assay: Compound was tested for inhibition of Gamma-amino-N-butyrate transaminase
4-aminobutyrate aminotransferase, mitochondrial, sequence (P80404 whole entry): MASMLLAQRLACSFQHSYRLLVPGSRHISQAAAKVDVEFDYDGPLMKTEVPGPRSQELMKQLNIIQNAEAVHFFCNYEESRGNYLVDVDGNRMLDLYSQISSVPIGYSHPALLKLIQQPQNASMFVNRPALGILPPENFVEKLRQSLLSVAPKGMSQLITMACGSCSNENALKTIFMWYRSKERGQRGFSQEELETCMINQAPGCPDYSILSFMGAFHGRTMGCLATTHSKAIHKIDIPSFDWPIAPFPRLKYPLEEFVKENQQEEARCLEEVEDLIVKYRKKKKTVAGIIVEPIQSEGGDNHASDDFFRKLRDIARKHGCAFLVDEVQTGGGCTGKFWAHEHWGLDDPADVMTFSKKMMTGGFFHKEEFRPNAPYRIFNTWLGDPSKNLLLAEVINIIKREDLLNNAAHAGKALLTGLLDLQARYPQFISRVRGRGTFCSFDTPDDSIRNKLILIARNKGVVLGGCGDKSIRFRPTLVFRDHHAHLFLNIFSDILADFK

[4] = Inhibitory activity against sodium-dependent synaptosome uptake was determined; format: functional, tissue-based, Brain

Cc1cc(-c2cccc(Cl)c2)n[n+](CCCC(=O)O)c1N
Ki [1]: 0.45 µM

O=C(O)CCc1c[nH]cn1
IC50 [2]: 290 µM

Cc1cc(-c2ccc(O)cc2)n[n+](CCCC(=O)O)c1N
Ki [1]: 0.43 µM

Cc1cc(-c2ccccc2)n[n+](CCC(C)C(=O)O)c1N (configuration not stated)
Ki [1]: 7 µM

COc1ccc(-c2cc(C)c(N)[n+](CCCC(=O)O)n2)cc1
Ki [1]: 0.31 µM

Cc1cc(-c2ccccc2Cl)n[n+](CCCC(=O)O)c1N
Ki [1]: 2.14 µM

C[N+]1(C)CCc2cc3c(cc2[C@H]1[C@@H]1OC(=O)c2c1ccc1c2OCO1)OCO3
Ki [1]: 38 µM

O=C(O)CCCC1CCNC1 (configuration not stated)
Ki [1]: > 100 µM

Cc1cc(N)[n+](CCCC(=O)O)nc1-c1ccccc1
Ki [1]: 10.4 µM

Oc1onc2c1CCNCC2
Ki [1]: 50 µM

Cc1cc(-c2ccccc2)n[n+](CCC(=O)O)c1N
Ki [1]: 7 µM

Nc1ccc(-c2cccs2)n[n+]1CCCC(=O)O
Ki [1]: 0.58 µM

NC1C(c2ccccc2)=CC(c2ccccc2)=NN1CCCC(=O)O (configuration not stated)
Ki [1]: 100 µM

Cc1cc(-c2ccccc2)n[n+](CCCC(N)=O)c1N
Ki [1]: 91 µM

O=C(O)CNC(=S)Nc1ccccc1
Ki [3]: 91 µM

Cc1cc(-c2ccccc2)n[n+](CCCCC(=O)O)c1N
Ki [1]: 10 µM

Nc1ccc(-c2ccc(Cl)cc2)n[n+]1CCCC(=O)O
Ki [1]: 0.28 µM

CCCN(CCC)CCCC(=O)O
Ki [1]: > 100 µM

N#CCCC[n+]1nc(-c2ccccc2)ccc1N
Ki [1]: 91 µM

N=C(N)NCCC(=O)O [OMPENACLID]
IC50 [2]: 1.8 µM

NC1C=CC(c2ccccc2)=NN1CCCC(=O)O (configuration not stated)
Ki [1]: 1.22 µM

CC(C)(C)C(=O)ONCCCC(=O)O
Ki [1]: 100 µM

Cc1cc(-c2ccccc2)n[n+](CCCC(=O)O)c1N [FAMIRAPRINIUM CHLORIDE]
Ki [1]: 2.3 µM

Nc1ccc(-c2ccc([N+](=O)[O-])cc2)n[n+]1CCCC(=O)O
Ki [1]: 1.37 µM

Cc1cc(-c2ccccc2)n[n+](C(C)CCC(=O)O)c1N (configuration not stated)
Ki [1]: 9 µM

N=C(N)NCC(=O)O [GUANIDINO ACETATE]
IC50 [2]: 2.1 µM

CCOC(=O)CCC[n+]1nc(-c2ccccc2)cc(C)c1N
Ki [1]: > 100 µM

Nc1ccc(-c2ccc(F)cc2)n[n+]1CCCC(=O)O
Ki [1]: 1.27 µM

Cc1cc(-c2ccccc2)nn(CCCC(=O)O)c1=O
Ki [1]: > 100 µM

Nc1ccc(C2CCCCC2)n[n+]1CCCC(=O)O
Ki [1]: 3.74 µM

Cc1cc(-c2ccccc2)n[n+](CCCC#N)c1N
Ki [1]: 20 µM

Cc1cc(-c2cccc3ccccc23)n[n+](CCCC(=O)O)c1N
Ki [1]: 2.64 µM

Nc1ccc(-c2ccc(Cl)cc2Cl)n[n+]1CCCC(=O)O
Ki [1]: 0.56 µM

CC(C)Cc1ccc(N)[n+](CCCC(=O)O)n1
Ki [1]: 22.3 µM

Cc1cc(-c2ccccc2)n[n+](CCCCCC(=O)O)c1N
Ki [1]: 12.7 µM

Nc1ccc(-c2ccsc2)n[n+]1CCCC(=O)O
Ki [1]: 2.37 µM

O=C(O)Cc1c[nH]cn1 [IMIDAZOLE ACETIC ACID]
IC50 [2]: 0.9 µM

Cc1ccc(-c2cc(C)c(N)[n+](CCCC(=O)O)n2)cc1
Ki [1]: 0.55 µM

Cc1cc(-c2ccccc2)n[n+](CC(=O)O)c1N
Ki [1]: 62 µM

Nc1ccc(-c2ccccc2Cl)n[n+]1CCCC(=O)O
Ki [1]: 1.37 µM

N=C(N)SCCC(=O)O
IC50 [2]: 29 µM

Cc1cc(-c2ccc([N+](=O)[O-])cc2)n[n+](CCCC(=O)O)c1N
Ki [1]: 22.8 µM

Cc1n[n+](CCCC(=O)O)c(N)cc1-c1ccccc1
Ki [1]: 10.6 µM

Cc1ccn[n+](CCCC(=O)O)c1N
Ki [1]: 31.9 µM

CC12CC(=O)C3C(CCC4CC(O)CCC43C)C1CC(=N)N2 (configuration not stated)
Ki [1]: 0.047 µM

N/C(S)=N\CC(=O)O
IC50 [2]: 18 µM

NC(=O)NCCCC(=O)O
Ki [1]: 100 µM

Nc1cc(-c2ccccc2)cn[n+]1CCCC(=O)O
Ki [1]: 100 µM

N#CCCC[n+]1nc(-c2ccccc2)cc(-c2ccccc2)c1N
Ki [1]: 91 µM

[N-]=[N+]=Nc1ccc(/C(N)=N/CCCC(=O)O)cc1
Ki [4]: 8 µM

Nc1ccc(Cl)n[n+]1CCCC(=O)O
Ki [1]: 91.2 µM

Nc1nc(CCC(=O)O)cs1
IC50 [2]: 68 µM
